High-throughput results from PubChem BioAssay.
MrgX1 allo act: human MrgX1 positive allosteric modulation, primary screen; MrgX1-HEK293, Fluo-4 calcium flux, FDSS; active compounds read high; B-score at 10 µM; 0.63% of 310,000 active; AID 588675;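 active means plate-corrected calcium response at least 3 library SD above typical, normal starting fluorescence, not activating the receptor alone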;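 further: compound read alongside a low EC10 to EC30 dose of BAM8-22 agonist; peak minus trough fluorescence over baseline measured at the second addition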
Target sequence (Q96LB2 whole entry, looked up): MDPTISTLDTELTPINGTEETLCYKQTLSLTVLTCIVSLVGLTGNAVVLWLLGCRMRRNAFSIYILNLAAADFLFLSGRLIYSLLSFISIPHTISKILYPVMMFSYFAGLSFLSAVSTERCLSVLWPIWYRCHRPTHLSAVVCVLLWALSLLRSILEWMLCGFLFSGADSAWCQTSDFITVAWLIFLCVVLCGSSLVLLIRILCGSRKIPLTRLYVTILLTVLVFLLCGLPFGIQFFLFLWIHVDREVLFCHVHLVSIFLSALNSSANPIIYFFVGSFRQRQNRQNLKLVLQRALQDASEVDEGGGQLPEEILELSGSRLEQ
RGS4 act: potentiators or activators of RGS4. HEK293 M3R/inducible RGS4, carbachol calcium flux Fluo4; active compounds read low. B-score at 10 µM. 0.92% of 310,000 active;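 active means B-score of the integrated calcium signal more than 4 SD below the library mean, with starting fluorescence not abnormally high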;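 further: negative B-score means reduced calcium response which marks RGS4 activation or potentiation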
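Assay system: Inducible-RGS4 HEK293 cells carrying M3 receptor | Schedule: Compound preincubation 20 min at room temperature before agonist | Signal: Kinetic calcium fluorescence imaging with Fluo4-AM dye, 2 µM | Read-out basis: B score from integrated fluorescence ratio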
MrgX1 agonist: human MrgX1 receptor agonism, primary screen; Q96LB2; MrgX1-HEK293 cells, Fluo-4 calcium fluorescence, agonist mode; active compounds read high; AID 588627; 0.44% of 310,000 active; B-score at 10 µM;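 active means calcium response B-score plate-corrected fluorescence ratio at least 3 library SD, with starting fluorescence B-score inside 5 SD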
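Material – MrgX1-expressing HEK293 cells · Input – 15,000 cells seeded per well · Dosing – compound as first of three additions · Times – overnight seeding, then 1 h dark dye loading · Measured by – kinetic Fluo-4 NW fluorescence of intracellular calcium · Read-out – B-scored fluorescence response ratio · Benchmarks – positive and negative control wells on each plate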
RGS4 inh: human RGS4 inhibition; AID 463165; HEK293 M3R/RGS4 inducible, Fluo-4 calcium flux; active compounds read high; triggered by carbachol at its EC20; P49798; 0.45% of 310,000 active; B-score at 10 µM;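 active means B-score, a plate-corrected calcium signal, over three deviations above library mean, with baseline fluorescence within five deviations of library mean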;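 further: RGS4 expression induced by doxycycline in cells with stable M3 receptor; B-score is computed from the integrated fluorescence ratio over baseline after carbachol; higher B-score means a larger calcium signal and so more RGS4 inhibition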
Target sequence (P49798 whole entry, looked up): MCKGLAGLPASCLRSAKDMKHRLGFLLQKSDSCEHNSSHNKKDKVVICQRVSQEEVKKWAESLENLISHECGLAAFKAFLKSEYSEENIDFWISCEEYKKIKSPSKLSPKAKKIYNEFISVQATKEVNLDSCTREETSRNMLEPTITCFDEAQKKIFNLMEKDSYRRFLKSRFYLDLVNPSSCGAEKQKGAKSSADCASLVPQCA
MrgX1 antag: human MrgX1 receptor antagonism, primary screen; MRGX1-HEK293 calcium flux, Fluo-4, BAM8-22 antagonism; active compounds read low; 1.3% of 310,000 active; Q96LB2; B-score at 10 µM;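 active means calcium-response B-score plate-corrected more than 3 library SD below zero, starting fluorescence within 5 deviations, no agonist response on first addition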;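 further: peak minus trough fluorescence over baseline after final BAM8-22 challenge near maximal dose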
MrgX1 antag conf: confirmation of human MrgX1 receptor antagonists | shares compounds with MrgX1 antag | MrgX1-HEK293, BAM8-22 calcium flux, Fluo-4; active compounds read low | remaining BAM8-22 calcium response % of control (active compounds read low), % at 10 µM | 19% of 2,300 active | AID 602420;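 active means remaining agonist calcium response no higher than 100% minus 3 SD of agonist-only control wells, with starting fluorescence near control levels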;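 further: agonist BAM8-22 given at a near maximal EC90 to ECmax level; peak minus minimum fluorescence divided by baseline after agonist addition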
HEK293 Ca flux: counter-screen for MrgX1 antagonists: effect in parental HEK293 cells; shares compounds with MrgX1 antag; Fluo-4 calcium fluorescence, FDSS; fluorescence ratio F(max-min)/F0 at 10 µM; 2% of 4,000 active; AID 624111;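 active means duplicate-averaged calcium fluorescence ratio at least three times the standard deviation of buffer wells, a nonspecific response in parental cells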
HEK293 Ca counter: counter-screen for MrgX1 allosteric activators: effect in parental HEK293 cells | 0.4% of 4,000 active | parental HEK293 calcium flux, Fluo-4 fluorescence ratio; active compounds read high | shares compounds with MrgX1 antag | fluorescence ratio F(max-min)/F0 at 10 µM;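 active means calcium fluorescence ratio, averaged over duplicates, at least 3 SD of the buffer-well ratio, meaning a nonspecific response in receptor-free cells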;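 further: untransfected parental HEK293 lacking MrgX1 used as counterscreen for MrgX1 allosteric activators; fluorescence change taken during the second addition on a kinetic imager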
HEK293 Ca cntr2: counter-screen for MrgX1 activators: effect in parental HEK293 cells. shares compounds with MrgX1 antag. Fluo-4 calcium fluorescence (FDSS); active compounds read high. 8.7% of 4,000 active. fluorescence ratio F(max-min)/F0 at 10 µM;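 active means calcium fluorescence ratio at least three times the spread of buffer wells, meaning a non-specific response in parental cells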
A number is an active result; . = inactive; / = not tested or not shown. The list is not random: actives were taken first. Their share in the collection is about 3.5%.

SMILES | MrgX1 allo act | RGS4 act | MrgX1 agonist | RGS4 inh | MrgX1 antag | MrgX1 antag conf | HEK293 Ca flux | HEK293 Ca counter | HEK293 Ca cntr2
Cc1cc(C)n(-c2nc3ccccc3nc2Nc2ccc(CC(=O)O)cc2)n1 | . | . | . | . | -7.6 | . | . | . | .
CC(=O)N1CCN(c2nc(-c3cccs3)nc3ccccc23)CC1 | . | . | . | . | -4.7 | . | . | . | .
CC1CCC(C(C)C)C(OP(=O)(c2ccccc2)C(O)c2ccncc2)C1 (stereo not drawn) | . | . | . | . | . | / | / | / | /
O=C(Nc1ccc(NC(=O)c2ccccc2)nc1)c1ccncc1 | . | . | . | . | -6.8 | . | . | . | .
O=C(CSc1nnnn1C1CCCC1)Nc1ccccc1F | . | . | . | . | . | / | / | / | /
Cc1ccc(C)c(-n2c(SCC(=O)Nc3nonc3C)nnc2-c2ccoc2C)c1 | . | . | . | . | -5.4 | 83% | . | . | .
COC(=O)N/N=C/c1c(C)c(C(=O)c2ccc(F)cc2)n2ccccc12 | . | . | . | . | . | / | / | / | /
CCOc1ncccc1C(=O)Nc1nnc(C)s1 | . | . | . | . | -4.8 | . | . | . | .
Cc1ccc(S(=O)(=O)Cn2nnnc2C(C(C)C)N2CCSCC2)cc1 (stereo not drawn) | . | . | . | . | . | / | / | / | /
Nc1nc(CN2CCN(Cc3ccc4c(c3)OCO4)CC2)nc(Nc2ccccc2)n1 | . | . | . | . | . | / | / | / | /
CCSc1nnc(NC(=O)C(CC)Oc2ccccc2)s1 (stereo not drawn) | . | . | . | . | -6.6 | . | . | . | .
COc1ccc(N2CCN(C(=O)c3oc4ccccc4c3NC(=O)CCc3cc(OC)no3)CC2)cc1 | . | . | . | . | . | / | / | / | /
O=C1CCCN1CCCNS(=O)(=O)c1ccc(Br)cc1 | . | . | . | . | . | / | / | / | /
CC(C)CN(C(=O)COC(=O)C12CC3CC(CC(C3)C1)C2)c1c(N)n(Cc2ccccc2)c(=O)[nH]c1=O | . | . | . | . | . | / | / | / | /
N#CC1=C(SCC(=O)NCc2ccccc2)NC(=O)CC1c1ccco1 (stereo not drawn) | . | . | . | . | . | / | / | / | /
COc1ccc(-c2noc(CN(C(=O)c3cccs3)C(C)C)n2)cc1 | . | . | . | . | -4.8 | . | . | . | .
CC1CC2(NC(=O)NC2=O)C(C)CN1C (stereo not drawn) | . | . | . | . | . | / | / | / | /
COc1ccc(/C=N/NC(=O)C(O)(c2ccccc2)c2ccccc2)cc1OC | . | . | . | . | . | / | / | / | /
CCc1ccc(NS(=O)(=O)c2c(C(=O)N3CCOCC3)c(C)n(C)c2C)cc1 | . | . | . | . | . | / | / | / | /
Cc1cc(-c2nnc(SCC(=O)Nc3ccc(F)cc3F)n2N)n[nH]1 | . | . | . | . | . | / | / | / | /
COc1ccccc1NCC(O)Cn1c2ccccc2c2ccccc21 (stereo not drawn) | . | . | . | . | . | / | / | / | /
CC1CCC(NCCNC(=O)c2ccco2)CC1 (stereo not drawn) | . | . | . | . | . | / | / | / | /
CS(=O)(=O)N1CCC2(CC1)OCCN2S(=O)(=O)c1ccccc1 | . | . | . | . | -6.9 | . | . | . | .
COc1cc(-c2noc(C)c2/C=C/c2ccc(C(=O)O)cc2)cc(OC)c1OC | . | . | . | . | . | / | / | / | /
COc1ccc(Cl)cc1NC(=O)CN(C)C(=O)Cc1ccsc1 | . | . | . | . | -6.8 | . | . | . | .
CCC(=O)Nc1nnc(-c2cccs2)s1 | . | . | . | . | -5.1 | . | . | . | .
CC(=O)c1sc2nc(-c3cccs3)cc(C(F)(F)F)c2c1N | . | . | . | . | -10.2 | . | . | . | .
